From BindingDB's records for doi:10.1021/np990092+ (Peking Union Medical College, 1999) come the findings set out here.

The test deals with T1, Polyunsaturated fatty acid 5-lipoxygenase (Rattus norvegicus, UniProt P12527).
T1 sequence (P12527 whole entry): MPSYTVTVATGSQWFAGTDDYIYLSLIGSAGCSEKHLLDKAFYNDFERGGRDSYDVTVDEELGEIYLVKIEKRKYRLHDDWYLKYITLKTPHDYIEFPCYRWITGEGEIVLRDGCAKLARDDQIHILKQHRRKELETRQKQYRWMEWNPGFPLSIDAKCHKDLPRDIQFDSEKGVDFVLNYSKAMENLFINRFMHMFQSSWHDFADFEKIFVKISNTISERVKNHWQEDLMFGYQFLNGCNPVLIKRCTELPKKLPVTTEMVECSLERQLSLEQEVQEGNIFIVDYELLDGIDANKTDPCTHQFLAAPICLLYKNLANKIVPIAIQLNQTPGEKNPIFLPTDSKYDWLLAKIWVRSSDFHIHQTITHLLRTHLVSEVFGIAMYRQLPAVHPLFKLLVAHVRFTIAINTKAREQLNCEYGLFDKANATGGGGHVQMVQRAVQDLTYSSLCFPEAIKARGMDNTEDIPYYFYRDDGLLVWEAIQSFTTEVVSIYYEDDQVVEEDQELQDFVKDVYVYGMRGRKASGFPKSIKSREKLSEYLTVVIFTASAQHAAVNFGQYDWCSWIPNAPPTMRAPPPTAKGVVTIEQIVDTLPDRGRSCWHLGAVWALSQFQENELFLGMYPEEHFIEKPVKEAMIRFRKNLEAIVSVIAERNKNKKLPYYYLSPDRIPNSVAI
Put plainly: Inhibition of 5-lipoxygenase in Wistar rat peritoneal leukocytes. An outline of the steps: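 Leukocytes (~85% PMNs) were elicited in male Wistar rats (200-300 g) with ip 6% oyster glycogen and harvested 16-20 h later. Cells at 2.5 × 10^6/mL in complete HBSS were tested in triplicate, preincubated with the sample (in DMSO, or CHCl3 evaporated) for 10 min at 37 °C, then given A23187 for 10 min. Supernatant LTB4 was measured by RIA (3H-LTB4 tracer, rabbit antiserum, 18 h, 4 °C).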

Consider `C=C1CCCC(C)C(=O)C(=O)[C@@H]2[C@@H]1CC2(C)C` (stereo partly specified) [buddledin B], for which the IC50 was more than 200 µM.

The IC50 is the midpoint of a concentration-inhibition curve. Low values mean inhibition by little substance, high ones a need for much substance.
